Source: ChEMBL document CHEMBL4513216, “Probing the Open Global Health Chemical Diversity Library for Multistage-Active Starting Points for Next-Generation Antimalarials” (ACS Infect Dis, 2020)

Experiment: Toxicity liver stage against HepG2, at 10uM
Format: cell-based
Design: test concentration 10 uM, cell line HepG2-A16-CD81EGFP
Conditions: human, HepG2-A16-CD81EGFP cells; read-out: INHIBITION
Summary of the method: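 Uninfected HepG2-A16-CD81EGFP cells, 3 × 10^3 per well, 1536-well, plated on prespotted compound at 10 μM final, parasite-free screening media added to match infected plates; puromycin 10 μM positive, DMSO 0.5% negative; run in parallel with 48 h PbLuc assay at 37 °C, 5% CO2; viability by CellTiter-Glo luminescence, normalized to controls.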

## Cc1nn(C)c(C)c1C1COCCN1C(=O)c1n[nH]c2ccccc12 (stereo not given)
  cytotoxicity at 10 µM: -8.72%

## CCNC(c1ccc(OC)cc1)c1cccnc1 (stereo not given)
  cytotoxicity at 10 µM: -3.54%

## O=C(c1cccnc1)N1Cc2ccccc2OCC1Cn1ccnc1 (stereo not given)
  cytotoxicity at 10 µM: 1.68%

## Cc1cc(CN2CCCC2)cc(Oc2ccc(C(F)(F)F)cn2)c1
  cytotoxicity at 10 µM: -9.72%

## CCc1nn(C)c(Cl)c1CN1CCCC2(C1)CN(C)C(=O)O2 (stereo not given)
  cytotoxicity at 10 µM: 5.44%

## Fc1cnc(N2C[C@@H](OCC3CCOCC3)[C@H]3OCCC[C@H]32)nc1
  cytotoxicity at 10 µM: 10.5%

## Cc1cc(C(=O)NCC(C)N2CCc3ccccc32)no1 (stereo not given)
  cytotoxicity at 10 µM: -8.8%

## CN(CC(N)=O)C(=O)CCCn1ccc2cc(Cl)ccc21
  cytotoxicity at 10 µM: -2.13%

## Cc1ccccc1CC1(CO)CCCN(c2ncnc3sccc23)C1 (stereo not given)
  cytotoxicity at 10 µM: 27.5%

## CCn1c(C2CCN(C(=O)CCc3cc(Cl)no3)CC2)nn(C)c1=O
  cytotoxicity at 10 µM: -7.09%

## Cc1ncnc2c1CCN(Cc1ccccn1)CC2
  cytotoxicity at 10 µM: -10.4%

## Cc1cc(C)n(CC2CCCN2C(=O)Cc2c(C)noc2C)n1 (stereo not given)
  cytotoxicity at 10 µM: -4.05%

## O=S(=O)(Nc1ccccn1)c1cc(Cl)cc2c1OCC2
  cytotoxicity at 10 µM: 0.38%

## Cc1cccc(C(=O)NC2CCN(c3cnn(C)c3)C2=O)c1C (stereo not given)
  cytotoxicity at 10 µM: -1.2%

## CC(C)(C)c1cn(CC2CCCN(c3cnc4ccccc4n3)C2)nn1 (stereo not given)
  cytotoxicity at 10 µM: 42.9%

## Cc1ccccc1C(C#N)NC(=O)CCCOc1cccnc1 (stereo not given)
  cytotoxicity at 10 µM: -0.398%

## Cc1nn(C)c(C)c1-c1nc2cc(S(=O)(=O)N3CCCC3)ccc2n1C
  cytotoxicity at 10 µM: -6.05%

## CCOc1ccccc1OCCN(C)Cc1nccn1C
  cytotoxicity at 10 µM: -3.8%

## CC(C)Oc1ccc(C(=O)N2CCC(Nc3cccnn3)CC2)cn1
  cytotoxicity at 10 µM: -31%

## Cn1ccnc1CN1CCN(c2ccc(C#N)cn2)CC1
  cytotoxicity at 10 µM: -4.2%

## CC(C)c1ocnc1C(=O)NC(c1nnc2n1CCNCC2)C(C)C (stereo not given)
  cytotoxicity at 10 µM: -9.72%

## Cc1csc(N2CCN(C(=O)Cc3ccsc3)CC2)n1
  cytotoxicity at 10 µM: 2.68%

## Cc1cc(C)n(CC2CCCN2C(=O)c2cccnc2N(C)C)n1 (stereo not given)
  cytotoxicity at 10 µM: -3.56%

## COc1cccc(OCCc2cncc(C(N)=O)c2)c1
  cytotoxicity at 10 µM: -135%

## COc1ccc(C(=O)COc2coc(CN3CCSCC3)cc2=O)cc1
  cytotoxicity at 10 µM: 8.13%

## CCN1C[C@H]2CCN(C(=O)c3cc[nH]n3)CC[C@H]2S1(=O)=O
  cytotoxicity at 10 µM: 12.2%

## COc1cc(N2CCC3(CCCN3Cc3ccn(C)n3)CC2)ncn1
  cytotoxicity at 10 µM: 4.89%

## c1cncc(CN2CCCC3(COCCN(c4cncnc4)C3)C2)c1 (stereo not given)
  cytotoxicity at 10 µM: -73.3%

## CC(NCCCn1ccnc1)c1ccc(N2CCCS2(=O)=O)cc1 (stereo not given)
  cytotoxicity at 10 µM: -7.49%

## COc1ccccc1S(=O)(=O)Nc1cnc(O)cc1C
  cytotoxicity at 10 µM: -13.2%

## Cc1occc1CNC(=O)Nc1ccc2nc(N3CCOCC3)oc2c1
  cytotoxicity at 10 µM: 9.5%

## Cc1ncsc1C(=O)NCc1cccnc1N(C)CCc1ccccn1
  cytotoxicity at 10 µM: -14.5%

## CCc1nc(CN2CCCN(C(=O)CCOC(C)C)CC2)cs1
  cytotoxicity at 10 µM: -17.3%

## O=C(c1cc(F)cc(Cl)c1)N1CCN(CCO)[C@@H]2CS(=O)(=O)C[C@@H]21
  cytotoxicity at 10 µM: -2.24%

## Cc1cc(NC(=O)N2CCOCC2)nn1-c1ccccc1Cl
  cytotoxicity at 10 µM: 11.1%

## CCCc1n[nH]c(C2CN(C(=O)c3cc(F)ccc3OC)CCO2)n1 (stereo not given)
  cytotoxicity at 10 µM: -5.58%

## O=C(c1cnccn1)N1CCC2(CC1)CCN(Cc1ccccn1)C2=O
  cytotoxicity at 10 µM: 0.108%

## CCCc1nnc(NCCCn2nc(C)c(Cl)c2C)o1
  cytotoxicity at 10 µM: -0.351%

## CC(C1CCN(Cc2cnn(C)c2C2CC2)CC1)N1CCN(C)CC1 (stereo not given)
  cytotoxicity at 10 µM: -11.9%

## CC(C)c1nnc2n1CCN(C(=O)c1ccc3c(c1)CCC3)C2
  cytotoxicity at 10 µM: -10.7%

## COCc1ccc(C(=O)N(CCC#N)Cc2ccccn2)cc1
  cytotoxicity at 10 µM: 14%

## CN(C)C1CCCN(C(=O)NCCc2cc(F)ccc2F)C1 (stereo not given)
  cytotoxicity at 10 µM: -1.05%

## Cc1cnn(CC2CCCCN2C(=O)c2csc(C)n2)c1 (stereo not given)
  cytotoxicity at 10 µM: -1.16%

## Cn1ncc2c1C(COCC1CC1)CN(CC1CC1)C2 (stereo not given)
  cytotoxicity at 10 µM: -78.5%

## Cc1ccc(CNCCOc2ccc(S(C)(=O)=O)cc2)cc1
  cytotoxicity at 10 µM: -9.12%

## CS(=O)(=O)N1C[C@H]2CC[C@@H](C1)N(C(=O)Cn1ccc3ccccc31)C2
  cytotoxicity at 10 µM: -1.38%

## COc1ccc(C2=CCN(C(=O)CN(C)CC(C)C#N)CC2)cc1 (stereo not given)
  cytotoxicity at 10 µM: -9.52%

## O=C(Cc1ccsc1)N1CCc2ccc(=O)n(CC3CC3)c2CC1
  cytotoxicity at 10 µM: 6.13%

## O=C(Nc1ccccc1OC1CCOC1)c1cc[nH]n1 (stereo not given)
  cytotoxicity at 10 µM: -1.57%

## COCCN(Cc1sccc1C)c1nc(C)nc2sccc12
  cytotoxicity at 10 µM: -131%

## CN(C)CCN1CCO[C@@H]2CCN(C(=O)c3cccn3C)CC[C@H]21
  cytotoxicity at 10 µM: 7.17%

## CCOc1cccc(NS(=O)(=O)c2cc(C)c(C(=O)O)s2)c1
  cytotoxicity at 10 µM: -5.28%

## COCCN(Cc1ccco1)Cc1nc(-c2ccsc2)no1
  cytotoxicity at 10 µM: 1.02%

## CC(C)n1c(=O)c2ccccc2n(CCN(C)C)c1=O
  cytotoxicity at 10 µM: 0.616%

## Cc1ccc(C)c(Oc2ccc(CNC(=O)C3CCC(=O)N3)cn2)c1 (stereo not given)
  cytotoxicity at 10 µM: 5.98%

## CN(C)C(=O)CN1CCN(c2ccnc3c(F)ccc(F)c23)CC1
  cytotoxicity at 10 µM: 4.44%

## Cc1ccc(CN2CCC(CNC(=O)Cn3cncn3)CC2)cc1
  cytotoxicity at 10 µM: 1.22%

## CC(C)(CO)NCc1nn(Cc2ccccc2)nc1-c1ccccc1
  cytotoxicity at 10 µM: -6.69%

## CS(=O)(=O)N1CCC(c2nnc(Cn3ccnc3)n2C2CC2)CC1
  cytotoxicity at 10 µM: -1.24%

## Cn1cc(-c2nc(CN3CCOC(Cn4cccn4)C3)cs2)cn1 (stereo not given)
  cytotoxicity at 10 µM: -4.04%

## Cn1ncc2c(N3CCN4CCCCC4C3)nc(C3CCCC3)nc21 (stereo not given)
  cytotoxicity at 10 µM: -139%

## COc1c(CNCc2ccc(N3CCOCC3)cc2)c(C)nn1C
  cytotoxicity at 10 µM: 2.1%

## COc1ccccc1CN1C(=O)O[C@@H]2CN(c3nccs3)C[C@@H]21
  cytotoxicity at 10 µM: 6.27%

## Cc1cc2c(cc1NC(=O)NCC(C)C)OCO2
  cytotoxicity at 10 µM: 1.01%

## CCOCCC1(C(=O)N2CCCC(c3ncc[nH]3)C2)CCCC1 (stereo not given)
  cytotoxicity at 10 µM: -1.7%

## CCSc1ncc(CN2CCN(c3nc(C)cnc3C)CC2)cn1
  cytotoxicity at 10 µM: 5.84%

## CN(C)C(=O)c1cccnc1SCc1ccccc1Cl
  cytotoxicity at 10 µM: 3.25%

## Cc1cc(N2CCN(C(=O)c3cnn(C(C)C)c3)CC2)nc(N)n1
  cytotoxicity at 10 µM: -2.82%

## O=C1CC[C@H]2CN(c3ncccc3F)CC[C@H]2N1CCc1ccccc1
  cytotoxicity at 10 µM: 4.52%

## Cn1cc(C(=O)N2CC[C@H](N3CCOCC3)[C@H](CCCO)C2)cn1
  cytotoxicity at 10 µM: -158%

## Cc1ccc(C(F)(F)F)cc1NCC(=O)Nc1c(C)nn(C)c1C
  cytotoxicity at 10 µM: -1.86%

## Cc1nc(-c2c(-c3ccccc3)ncn2CCCN2CCOCC2)c[nH]1
  cytotoxicity at 10 µM: -6.76%

## CN(Cc1ccc(N2CCCCC2)cc1)Cc1noc(C(C)(C)C)n1
  cytotoxicity at 10 µM: 12.5%

## CSc1ncc(C(=O)NCCn2nccc2C)cn1
  cytotoxicity at 10 µM: 2.86%

## Cc1cc(C)c(CNC(=O)N(C)Cc2ccc(F)cc2)c(=O)[nH]1
  cytotoxicity at 10 µM: -9.12%

## Cc1ccc2nc(CNCCCOc3ccccc3)cc(O)c2c1 [UCSF924]
  cytotoxicity at 10 µM: 5.5%

## c1cnc(N2CCCC(Cc3nccs3)C2)nc1 (stereo not given)
  cytotoxicity at 10 µM: 0.45%

## NCCC(=O)Nc1ccc(-c2ccccc2)cc1
  cytotoxicity at 10 µM: -1.81%

## O=C1CCC2(CCCN(C(=O)c3ccoc3)C2)CN1Cc1ccncc1 (stereo not given)
  cytotoxicity at 10 µM: 3.06%

## COc1cccc(-c2cc(NCCN(C)C)nc3[nH]ccc23)n1
  cytotoxicity at 10 µM: -3.97%

## CN(Cc1nc2ccccc2[nH]1)C(=O)CN(C)c1ccc(Cl)cn1
  cytotoxicity at 10 µM: -2.66%

## CC(C)OCc1ccc(CNc2cncc(-n3cccn3)n2)cc1
  cytotoxicity at 10 µM: 43.8%

## Cc1oc(-c2cccc(F)c2)nc1CN1CCOCS1(=O)=O
  cytotoxicity at 10 µM: 2.74%

## CN1CCCN(C(=O)NCCNc2cnccn2)CC1
  cytotoxicity at 10 µM: -3.4%

## O=C1COc2ccc(S(=O)(=O)N3CCOCC3)c3c2N1CCC3
  cytotoxicity at 10 µM: 7.55%

## CN(Cc1nc(-c2ccoc2)no1)C1CCCN(c2cccnn2)C1 (stereo not given)
  cytotoxicity at 10 µM: -14.8%

## CC(C)CCN1CC2(CCCN(C(=O)c3cscn3)C2)CCC1=O (stereo not given)
  cytotoxicity at 10 µM: -13.9%

## O=S(=O)(c1cn[nH]c1)N1CCC(O)(CN2CCOCC2)C1 (stereo not given)
  cytotoxicity at 10 µM: 2.5%

## O=C(Nc1ccnc(OC2CCOC2)c1)c1cc(F)ccc1F (stereo not given)
  cytotoxicity at 10 µM: 5.87%

## CCOCCCn1c(NC(=O)c2scnc2C)nc2ccccc21
  cytotoxicity at 10 µM: 5.9%

## CC(=O)N1C[C@H]2CN(CC3CC3)C(=O)[C@H]2C1
  cytotoxicity at 10 µM: 6.32%

## Cn1cc(C2CCCN2c2ncnc3[nH]ccc23)cn1 (stereo not given)
  cytotoxicity at 10 µM: -9.59%

## CC(C)c1nccn1C1CCCN(C(=O)c2ccc(=O)n(C)n2)C1 (stereo not given)
  cytotoxicity at 10 µM: 7.8%

## CC(C)c1noc(CN(Cc2cccnc2)C2CN3CCC2CC3)n1 (stereo not given)
  cytotoxicity at 10 µM: 17.2%

## CCCC1CCCN(C(=O)Nc2ccc(F)c(C(N)=O)c2)CC1 (stereo not given)
  cytotoxicity at 10 µM: -2.27%

## CCN(C)[C@H]1CN(C(=O)c2cccc(N3CCS(=O)(=O)CC3)c2)C[C@@H]1O
  cytotoxicity at 10 µM: -5.62%

## Cc1nn(C)c(C)c1NC(=O)CN1CCN(c2nccs2)C(C)C1 (stereo not given)
  cytotoxicity at 10 µM: -5.55%

## O=C(CC1CC1)N[C@@H]1CN(C(=O)c2cccs2)C[C@@H]2CCCO[C@@H]21
  cytotoxicity at 10 µM: -113%

## CCOc1cccc(CN2CCCC(Nc3ccc(F)cc3)C2)c1O (stereo not given)
  cytotoxicity at 10 µM: -8.93%

## O=C(CCS(=O)(=O)C1CCCC1)NCc1ccccc1Cn1cncn1
  cytotoxicity at 10 µM: -4.9%

## CCOC(=O)COc1cccc(NC(=O)C2COCCO2)c1 (stereo not given)
  cytotoxicity at 10 µM: 7.01%

## COc1nc2c(cc1C(=O)N1C[C@@H](N)C[C@H]1C(=O)NC(C)C)CCC2
  cytotoxicity at 10 µM: 3.52%

## Cc1cc(C2CCCN2C(=O)Cn2c(C)cc(=O)c3ccccc32)on1 (stereo not given)
  cytotoxicity at 10 µM: -9.02%

## COc1c(CNCc2cccc(Cn3ccnc3C)c2)c(C)nn1C
  cytotoxicity at 10 µM: 23.8%

## CCC(CC)C(=O)N1CCN(Cc2nc3ccccc3c(=O)[nH]2)CC1
  cytotoxicity at 10 µM: -17.6%

## CC(C)NC(=O)CCNC(=O)Nc1cnn(-c2ccccc2Cl)c1
  cytotoxicity at 10 µM: 1.75%

## CCNC(=O)NC(C)c1nc(-c2ccc(Br)cc2)no1 (stereo not given)
  cytotoxicity at 10 µM: 14.7%

## C=C/C=c1\c(=C/C)oc2c(NCc3ccccc3)nc(CC)nc12
  cytotoxicity at 10 µM: 10.4%

## CCC1=NOC(CNCc2cnc(-c3ccccc3C)s2)C1 (stereo not given)
  cytotoxicity at 10 µM: -5.92%

## O=C1CC(c2ccccc2)c2c(c(C(=O)O)cn2-c2ccccc2)N1 (stereo not given)
  cytotoxicity at 10 µM: -0.0616%
